Measured values published in the RNAGym collection of RNA variant scans (doi:10.1038/s41586-018-0170-7).

B1: tRNA (parent)
chain: GUUCCGUUGGCGUAAUGGUAACGCGUCUCCCUCCUAAGGAGAAGACUGCGGGUUCGAGUCCCGUACGGAACG

Variants of: B1
Assay: yeast fitness, log relative to wild type (ln ratio); higher = fitter; tRNA-Arg(CCU), competitive growth, 37 C, 1 M NaCl
In short: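 Two independent transformations put a combinatorial tRNA-Arg(CCU) variant library on a HIS3 centromeric plasmid into BY4742 lacking the chromosomal gene. Pools were grown in SC-HIS at 30 °C for 4 generations, then in SC-HIS 1M NaCl at 37 °C for ~6.5 generations (~26.5 h), with three outputs taken per input. Fitness compares a genotype's generations with the wild type's as a natural log ratio. Those generations are OD-scaled log2 output/input frequencies, inverse-variance weighted across replicates, from 125 bp paired-end Illumina counts.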

Variant	yeast fitness (ln)
U2C G6U C27U C46U C66U	-0.183
U2C G6U C27U C46U C66A	-0.267
U2C G6U C27U A43C C46U	-0.0629
U2C G6U C27U C46U C66U C71U	-0.183
U2C G6U C46U A69G A70U	-0.086
U2C G6U C46U A69G A70G	-0.0922
U2C G6A C46U C71U	-0.0887
U2C G6U C27U A43C C66U A70U C71U	-0.363
U2C G6U C66U A70G C71U	-0.0593
U2G A43C C46U C66A C71U	-0.148
U2C G6U C27U A43C C66A A69G A70U C71U	-0.398
U2C G6U C27U C46U A70U	-0.13
U2C G6U C27U C46U A70G	-0.0953
U2C G6A C66U A69G A70G	-0.0273
U2C G6A C66U A69G A70U	-0.222
U2C G6U A43C C46U C66U A70U C71U	-0.254
U2C G6U C27U C46U A69G C71U	-0.232
U2C G6U C27U C66A A69G A70U C71U	-0.525
U2C G6U C27U C46U C66U A70G C71U	-0.177
U2C G6U C27U C46U A69G A70U	-0.196
U2C G6U C27U C46U A69G A70G	-0.274
U2C G6U C27U A70G C71U	-0.309
U2C G6A C46U C66A A70U C71U	-0.0695
U2C G6U A43C C46U C66U C71U	-0.242

Variant	yeast fitness (ln)
U2C G6U C27U A43C C66A A70G C71U	-0.0868
U2C G6A C46U A70U C71U	-0.0461
U2C G6A C46U C66U A69G A70U	-0.138
U2C G6A C46U C66U A69G A70G	-0.0132
U2C G6A C27U C71U	-0.212
U2C G6U A43C C71U	-0.117
U2C G6U C27U A43C C66A A69G A70G	-0.156
U2C G6U C66U A69G C71U	-0.176
U2C G6U A43C	-0.0574
U2C G6U A43C C66U C71U	-0.349
U2C G6U A43C C46U C66U	-0.158
U2C G6U A43C C46U C66A	-0.0972
U2G A43C A69G	0.00792
U2G A43C A70G C71U	-0.123
U2C G6U C27U C66A A70G C71U	-0.0263
U2C G6A C46U C66U A70G	-0.00418
U2C G6A C46U C66U A70U	-0.0206
U2C G6U C27U A43C C66A A69G A70G C71U	-0.431
U2C G6U C46U C66U A70U C71U	-0.202
U2C G6U C27U C66A A70G	-0.0277
U2C G6U C27U C66A A70U	-0.16
U2G A43C C46U A69G A70U C71U	-0.509
U2C G6U A70U	-0.0726
U2C G6U A70G	-0.0391

Variant	yeast fitness (ln)
U2C G6U C27U C46U C66A A70G C71U	-0.0247
U2G A43C	-0.0825
U2G A43C C46U C66A A69G A70U	-0.0871
U2G A43C C46U C66A A69G A70G	-0.186
U2C G6U C27U	-0.0654
U2C G6A C66A A70G	-0.0699
U2C G6A C66A A70U	-0.094
U2C G6A C46U C66U	0.00338
U2C G6U A43C C66U A70G C71U	-0.172
U2C G6U A43C C66U A69G A70G C71U	-0.352
U2C G6U A43C C46U C66U A69G C71U	-0.347
U2C G6U C27U C46U	-0.0552
U2C G6U C27U C66A C71U	-0.15
U2C G6U A43C C66A A69G A70G C71U	-0.0618
U2C G6U A43C C46U A70G C71U	-0.278
U2G A43C C46U A69G A70G	-0.174
U2G A43C C46U A69G A70U	-0.00112
U2C G6U C27U A43C C46U C66A A70U C71U	-0.164
U2C G6U C46U A70G C71U	-0.0274
U2C G6U C27U A43C C66U A69G A70U C71U	-0.419
U2C G6U A43C A69G A70U	-0.152
U2C G6U A43C A69G A70G	-0.143
U2C G6U A43C C46U C66A C71U	-0.077
U2C G6A C46U A69G A70G	-0.0375

Variant	yeast fitness (ln)
U2C G6A C46U A69G A70U	-0.084
U2C G6U C27U A43C C46U C66A C71U	-0.17
U2G A43C C46U A70G	-0.0614
U2G A43C C46U A70U	0.00593
U2C G6A C66U A69G	-0.271
U2C G6U C27U A43C A69G A70G C71U	-0.281
U2C G6U C27U C66U A69G A70G C71U	-0.288
U2G A43C A69G A70G	-0.0982
U2G A43C A69G A70U	-0.023
U2C G6U C27U C66U A70G	-0.215
U2C G6U C27U C66U A70U	-0.194
U2C G6U C46U C66U C71U	-0.112
U2C G6U C27U A70U C71U	-0.136
U2C G6U A69G A70U	-0.117
U2C G6U A69G A70G	-0.133
U2C G6U C66A	-0.00733
U2C G6U C66U	-0.0417
U2C G6U C27U C46U C66U A70U	-0.132
U2C G6U C27U C46U C66U A70G	-0.0763
U2C G6U C27U C66A A69G A70G C71U	-0.0793
U2C G6U C66A C71U	-0.294
U2C G6U C27U A43C A69G C71U	-0.343
U2C G6U C66A A69G A70U C71U	-0.487
U2C G6U C27U A43C A70U C71U	-0.253

Variant	yeast fitness (ln)
U2C G6U C66A A70G C71U	-0.0156
U2C G6A C66U C71U	-0.28
U2C G6U C27U A43C A69G A70G	-0.242
U2C G6U C27U A43C A69G A70U	-0.271
U2C G6U A43C C46U A69G A70U C71U	-0.393
U2C G6U C46U	-0.0289
U2C G6U C27U C66U A69G A70U C71U	-0.566
U2C G6U C27U C66U A69G A70G	-0.277
U2C G6U C27U C66U A69G A70U	-0.378
U2C G6U C27U A43C C46U C66U A69G A70G	-0.256
U2C G6U C27U A43C C46U C66U A69G A70U	-0.3
U2C G6U C27U C66U A70G C71U	-0.57
U2C G6A C27U C66U C71U	-0.161
U2C G6U C27U A43C C46U C66A A69G A70G C71U	-0.0738
U2G A43C C46U C66A A70U	-0.0637
U2G A43C C46U C66A A70G	-0.119
U2C G6U A43C C66A A70U C71U	-0.272
U2C G6U C27U A43C C46U C66A A70G C71U	-0.0138
U2C G6A C46U C66U A70U C71U	-0.183
U2C G6U A70G C71U	-0.0899
U2C G6U C27U A69G A70U	-0.111
U2C G6U C27U A69G A70G	-0.191
U2C G6U A43C C66U A70U C71U	-0.531
U2C G6U A43C C46U A70U C71U	-0.125

Variant	yeast fitness (ln)
U2C G6U A43C C46U C66A A69G A70U C71U	-0.396
U2C G6U A43C C46U C66U A69G A70G C71U	-0.169
U2C G6U A43C A70U C71U	-0.198
U2C G6U A43C C46U C66A A69G A70U	-0.162
U2C G6U A43C C46U C66A A69G A70G	-0.0147
U2C G6U A43C C46U A69G C71U	-0.17
U2G A43C C46U C66A A70U C71U	-0.193
U2C G6U A43C C46U	-0.0413
U2C G6U C46U A69G A70G C71U	-0.236
U2C G6U C27U A43C C66U	-0.0999
U2C G6U C27U A43C C66A	-0.104
U2C G6U C46U C66U A70U	-0.0353
U2C G6U C46U C66U A70G	-0.0115
U2C G6U C27U A43C C46U A69G A70U C71U	-0.309
U2C G6U C27U A43C C46U C71U	-0.17
U2C G6U C46U C66U	-0.12
U2C G6U C46U C66A	-0.0276
U2C G6U C27U A43C C46U C66U A70G C71U	-0.225
U2C G6A C46U C66U A69G A70U C71U	-0.419
U2C G6U A43C C66A C71U	-0.0984
U2C G6U C27U C46U C66U A69G A70G C71U	-0.493
U2C G6U C66A A70U	0.0021
U2C G6U C66A A70G	-0.0114
U2G A43C C46U C66A A69G A70U C71U	-0.443

Variant	yeast fitness (ln)
U2C G6U C27U C46U C66A C71U	-0.0782
U2C G6A C46U C66U A69G C71U	-0.183
U2C G6A C46U C66A A70U	-0.067
U2C G6A C46U C66A A70G	-0.016
U2C G6U C27U A43C C46U C66U A70G	-0.304
U2C G6U C27U A43C C46U C66U A70U	-0.173
U2C G6A C66U A70G C71U	-0.0109
U2C G6U C27U A43C C46U C66A A70G	-0.0237
U2C G6U C27U A43C C46U C66A A70U	-0.0786
U2C G6U A43C C66A A70G C71U	-0.0145
U2C G6U C27U A70U	-0.153
U2C G6U C27U A70G	-0.185
U2G A43C C46U C66A A69G C71U	-0.302
U2C G6A C46U C66U A69G A70G C71U	-0.00401
U2C G6U C27U A69G A70G C71U	-0.157
U2C G6A C46U	-0.0163
U2C G6U C27U A43C C66U A69G C71U	-0.522
U2C G6U C46U C66U A69G C71U	-0.221
U2C G6U C27U C46U A70U C71U	-0.171
U2C G6U C46U C66A A69G A70G	0.0157
U2C G6U C46U C66A A69G A70U	-0.143
U2C G6A C66U A70G	-0.00663
U2C G6A C66U A70U	-0.0364
